Experimental findings from ChEMBL document CHEMBL4513216, “Probing the Open Global Health Chemical Diversity Library for Multistage-Active Starting Points for Next-Generation Antimalarials” (ACS Infect Dis, 2020) are described below.

A short description of the data set: Toxicity liver stage against HepG2, at 10uM. The data set is classed as cell-based. On the set-up: test concentration 10 uM, cell line HepG2-A16-CD81EGFP. The conditions noted are these: human, HepG2-A16-CD81EGFP cells; read-out: INHIBITION
Put shortly: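 Uninfected HepG2-A16-CD81EGFP cells, 3 × 10^3 per well, 1536-well, plated on prespotted compound at 10 μM final, parasite-free screening media added to match infected plates; puromycin 10 μM positive, DMSO 0.5% negative; run in parallel with 48 h PbLuc assay at 37 °C, 5% CO2; viability by CellTiter-Glo luminescence, normalized to controls.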

For `CNC(=O)NC(=O)CSc1ccc2c(c1)CCC2`, the cytotoxicity at 10 µM was 19.6%.
On to `Cc1nccc(-c2cccc(NCC(=O)N3CCNC3=O)c2)n1`, for which the cytotoxicity at 10 µM is 1.9%.
As to `O=C(CSc1nnc(N2CCOCC2)s1)NC(=O)Nc1ccccc1`, the cytotoxicity at 10 µM came out at 4.44%.
`CC(NC(=O)C1CCCC1)c1nncn1C(C)C` (stereo unspecified): the cytotoxicity at 10 µM stood at 6.89%.
`Cc1cnc(CN2CCN(C(C)c3nc(C(C)C)no3)CC2)cn1` (stereo unspecified): the cytotoxicity at 10 µM amounted to 9.74%.
The figure for `CS(=O)(=O)N1CCCN(c2nccn3cnnc23)CC1` is -8.85%; for `CCC(C)CNc1ccc2oc(COC)nc2c1` (stereo unspecified) it is -22.4%; for `Cc1ccccc1S(=O)(=O)N1CCCCC1c1ccn[nH]1` (stereo unspecified) it is 12.1%.
`O=S(=O)(Nc1ccc(N2CCOCC2)cn1)c1ccc(F)cc1`: the cytotoxicity at 10 µM was -6.64%.
Regarding `Cc1c[nH]nc1C1CCCN(c2cnccn2)C1` (stereo unspecified), the cytotoxicity at 10 µM was 8.75%.
On to `CC(C)N1CCO[C@H]2CN(C(=O)c3ccncc3)C[C@H]21`, for which the cytotoxicity at 10 µM was -74.3%.
Regarding `O=C(NCc1ccccn1)[C@]12COC[C@H]1CN(Cc1ccsc1)C2`, the cytotoxicity at 10 µM stood at 4.91%.
Consider `Cc1[nH]c2ccc(C#N)cc2c1CCNc1ncnc2c1CCNCC2`, for which the cytotoxicity at 10 µM is -11.2%.
With `Cc1ccc2c(c1)C1(CCNCC1)CC2NC(C)C` (stereo unspecified), the cytotoxicity at 10 µM was -9.73%.
With `O=C(CC1CC1)N1C[C@H]2CN(CC3CC3)C(=O)[C@H]2C1`, the cytotoxicity at 10 µM was found to be 3.91%.
With `Cc1nc([C@@H]2C[C@@H]3CCN(Cc4cnn(C)c4)C[C@H]3O2)sc1C` the figure was -3.49%; with `CCCc1nc(CN(CC)C(=O)c2ccc3c(c2)nnn3C)no1`, 9.43%.
As for `CSc1ccc(-c2nc(CN3CCC(C(N)=O)CC3)c(C)o2)cc1`, the cytotoxicity at 10 µM stood at 4.58%.
For `Cn1cc(-c2ncnc3c2CCN(CC2CCOC2)CC3)cn1` (stereo unspecified), the cytotoxicity at 10 µM was -112%.
`O=C1CCCN1CCc1nc(-c2ccsc2)no1`: the cytotoxicity at 10 µM was -1.22%.
Turning to `Cc1cccc(CN(Cc2nc3c(cnn3C)c(=O)[nH]2)C2CC2)c1`, the cytotoxicity at 10 µM stood at 0.914%.
In the case of `CC(C)c1ccc(C(=O)O)cc1S(=O)(=O)Nc1ccc(=O)n(C)c1`, the cytotoxicity at 10 µM is -13.1%.
For `CN(C)C(=O)N1C[C@H]2CN(Cc3cccc(F)c3)C(=O)[C@H]2C1`, the cytotoxicity at 10 µM amounted to 4.61%.
`COCc1cc(NCc2cc(F)ccc2F)n2nccc2n1`: the cytotoxicity at 10 µM is -2.32%.
The figure for `O=C(c1ccc(C2CCNC2)cc1)N1CCC(N2CCC(O)CC2)CC1` (stereo unspecified) is -7.62%.
`Cn1cc(C(=O)N2CCCC2c2noc(C3CC3)n2)c2ccccc21` (stereo unspecified): the cytotoxicity at 10 µM was -0.249%.
Regarding `CCCNCc1cc2c(C)cc(C)cc2n2c(=O)n(C)nc12`, the cytotoxicity at 10 µM is -3.09%.
`COc1ccc(C2CCCN2C(=O)NCCNc2ccccn2)cc1` (stereo unspecified): the cytotoxicity at 10 µM was determined as 6.64%.
Turning to `O=C(NC1CCC1)C1=NOC2(CCN(Cc3ccco3)C2)C1` (stereo unspecified), the cytotoxicity at 10 µM was -80.6%.
For the compound `O=C(c1ncn2c1CNS(=O)(=O)c1ccccc1-2)N1CC=CC1`, the cytotoxicity at 10 µM came out at 10.5%.
In the case of `COCc1nc2cc(NCc3csc(C)n3)ccc2o1`, the cytotoxicity at 10 µM came out at 0.873%.
The figure for `CCCS(=O)(=O)N1C[C@H]2CC[C@@H](C1)N(Cc1cscn1)C2=O` is 12.8%.
Turning to `CCOc1ncccc1CNC(=O)N1CCCC1c1ccncc1` (stereo unspecified), the cytotoxicity at 10 µM was 21.2%.
The figure for `CCCOc1cc(C)c2c(c1C)C[C@H]([C@H](C)C(=O)O)CC2` is -4.19%; for `NCCC1CN(c2nc(-c3ccccc3)nc3c2CCNC3)CCO1` (stereo unspecified) it is -9.26%.
With `CN(C)Cc1cncc2c1CCN(Cc1ccoc1)C2` the figure was -103%; with `Cc1ccc(C(=O)N2C[C@H]3CN(Cc4csc(C)n4)C[C@H]3C2)cn1`, -143%; with `O=S(=O)(c1cccs1)N1CC[C@H](O)[C@@H]1Cc1ccncc1`, 3.19%.
Regarding `CC(=O)Nc1ccc(Oc2ccc3c(c2)OCO3)nc1`, the cytotoxicity at 10 µM is -8.6%.
For `COc1ccc(NC(=O)N2CCCC(CO)C2)c(C)c1` (stereo unspecified), the cytotoxicity at 10 µM is -8.33%.
Turning to `CCn1ncc2c1NC(=O)CC2c1cnc(NCc2ccccc2)nc1` (stereo unspecified), the cytotoxicity at 10 µM is -6.27%.
For `O=C(c1cc2c(s1)CCC2)N1CCC(c2cnccn2)CC1`, the cytotoxicity at 10 µM was -2.34%.
The figure for `COc1ccc2[nH]c(=O)c(CN(C)C(C)c3ccccn3)cc2c1` (stereo unspecified) is 2.76%.
On to `O=C(CC1CCCCC1)N1C[C@@H]2CC[C@H]1CN(Cc1cccnc1)C2`, for which the cytotoxicity at 10 µM is -0.662%.
For `CC(C)[C@H]1COC(=O)N1Cc1noc(-c2ccccc2)n1`, the cytotoxicity at 10 µM came out at 5.01%.
With `COCc1ncn2c1CN(S(=O)(=O)c1ccc(C)cc1)CC2` the figure was -1.18%.
As for `Cc1n[nH]c(C)c1S(=O)(=O)N1CCC(Oc2ccccc2F)CC1`, the cytotoxicity at 10 µM is 1.22%.
As to `Cn1ncc2c1NC(=O)CC2c1c(Cl)cccc1Cl` (stereo unspecified), the cytotoxicity at 10 µM came out at 55.1%.
The figure for `Cn1ccnc1CN1CCC(Cn2cc(-c3ccncc3)nn2)CC1` is -4.5%.
As to `COc1ncccc1CN1C[C@@H]2C[C@@H](C(=O)NCC3CC3)N(C)[C@@H]2C1`, the cytotoxicity at 10 µM came out at 1.2%.
Turning to `CC(C)(C)CN1CCCC(c2nccnc2Nc2cnccn2)C1` (stereo unspecified), the cytotoxicity at 10 µM is 5.37%.
Regarding `O=C(C1CCN(c2ccnc3ccc(Br)cc23)CC1)N1CCOCC1`, the cytotoxicity at 10 µM worked out at 15.6%.
With `Cc1ccnc(N2CCC(=O)N(Cc3ccc(F)cc3)C(C(C)C)C2)n1` (stereo unspecified) the figure was 0.538%.
`Cc1noc(C)c1C(=O)N1CC[C@]2(C[C@@H](OCc3cccnc3)CO2)C1`: the cytotoxicity at 10 µM is -79.7%.
The figure for `CCC[C@H]1CN(c2cncc(C(=O)N(C)C)n2)C[C@@H]1N(C)C` is -7.83%; for `CCn1ccnc1CN1CCN(Cc2cccc(C#N)c2)CC1` it is -22.3%; for `CCCNC(=O)C(C)n1cc(Br)cn1` (stereo unspecified) it is -19.7%.
Take `CC(C)(C)OC(=O)N(CCNS(=O)(=O)N1CCOCC1)C1CC1`: the cytotoxicity at 10 µM was -4.43%.
In the case of `CC(Cc1c(F)cccc1F)NC(=O)NCc1ncnn1C` (stereo unspecified), the cytotoxicity at 10 µM stood at 12.9%.
The figure for `CC(C)c1cccc(NC(=O)N2CC(N(C)C)C2)c1` is 9.12%; for `COc1ccc2c(c1)CN(C)C(=O)CCN2CC(O)C(F)(F)F` (stereo unspecified) it is -6.84%; for `CNC(=O)C1Cc2ccccc2CN1CCc1cccs1` (stereo unspecified) it is -0.837%.
Consider `COc1ccc(CN(C)c2ccc(-c3nccn3C)nn2)cc1OC`, for which the cytotoxicity at 10 µM was -3.32%.
In the case of `Cc1ccc(Cl)c2ccc(NC(CO)CO)nc12`, the cytotoxicity at 10 µM is -12.1%.
In the case of `COCc1cn(C2CCN(CCC(C)c3ccccc3)CC2)nn1` (stereo unspecified), the cytotoxicity at 10 µM is 6.39%.
Consider `CSc1ccc(C(=O)N2CC(=O)N(Cc3cccs3)CC(O)C2)cc1` (stereo unspecified), for which the cytotoxicity at 10 µM came to 2.31%.
On to `CN(CC(C)(C)C)S(=O)(=O)c1ccc(C(F)(F)F)nc1`, for which the cytotoxicity at 10 µM came to 3.24%.
As to `c1cnc(N2CC[C@@H]3O[C@@H](COCc4cccnc4)CC[C@@H]32)nc1`, the cytotoxicity at 10 µM was 11.2%.
On to `O=C(c1ccc2[nH]ccc2c1)N1CCn2cnc(COCC3CC3)c2C1`, for which the cytotoxicity at 10 µM was found to be 5.22%.
The figure for `Cc1noc(C)c1-c1nc(C2CCCNC2)ccc1CO` (stereo unspecified) is -21.3%.
In the case of `O=C1NCCCCC1Sc1ccc(F)c(F)c1` (stereo unspecified), the cytotoxicity at 10 µM came to 5.58%.
For `CC(C)(C)c1n[nH]cc1CNC1CCC(OCC(F)(F)F)CC1` (stereo unspecified), the cytotoxicity at 10 µM is -0.0197%.
As to `Cc1ccc(S(N)(=O)=O)cc1C(=O)N1C[C@@H](CN(C)C)[C@@H](CO)C1`, the cytotoxicity at 10 µM is -0.187%.
For the compound `Cc1cc(CN(Cc2cccs2)CC2CCCO2)on1` (stereo unspecified), the cytotoxicity at 10 µM was -10.1%.
`CCOCCC(=O)N1CCN(CC(C)O)CC1` (stereo unspecified): the cytotoxicity at 10 µM turned out to be 6.7%.
Turning to `Cc1occc1C(=O)N1C[C@@H]2CCCO[C@@H]2[C@H](NS(C)(=O)=O)C1`, the cytotoxicity at 10 µM is -95.3%.
As to `CC(C)CN1C(=O)CO[C@@H]2CNC[C@H]21`, the cytotoxicity at 10 µM was -110%.
Consider `CC(=O)N1CCC(N[C@@H]2CO[C@H](CNC(=O)c3cccs3)[C@H]2O)CC1`, for which the cytotoxicity at 10 µM was 1.96%.
Take `O=S1(=O)COCCN1CCOc1ccc(F)cc1`: the cytotoxicity at 10 µM was -0.505%.
`O=C(NCC(O)c1cccc(F)c1)C1CCN(C2CCCCC2)CC1` (stereo unspecified): the cytotoxicity at 10 µM was 7.07%.
On to `O=C(NCCn1nc2ccccn2c1=O)c1cc[nH]n1`, for which the cytotoxicity at 10 µM is 3.45%.
As for `CCCc1cc(NCCn2cccn2)n2nccc2n1`, the cytotoxicity at 10 µM came to 0.988%.
Turning to `NC1CCN(C(=O)c2cnc(Cc3c(Cl)cccc3Cl)nc2O)C1` (stereo unspecified), the cytotoxicity at 10 µM is -0.803%.
In the case of `COc1ccc(CN2C[C@H](OCC3CCOCC3)[C@H]3COC[C@H]32)cc1`, the cytotoxicity at 10 µM was -9.78%.
For `CC(C)(C)c1cn2nc(N3CCCC(Cn4cncn4)C3)sc2n1` (stereo unspecified), the cytotoxicity at 10 µM was -9.32%.
For `CC(=O)NCc1nnc2n1CCN(c1nc(C)nc3sccc13)CC2`, the cytotoxicity at 10 µM is 15.5%.
The figure for `CC(C)c1nc(S(=O)(=O)Nc2ccnn2C2CCCC2)c[nH]1` is -3.36%.
Regarding `Cc1occc1C(=O)N1CCCN(Cc2cnn(C(C)C)c2)CC1`, the cytotoxicity at 10 µM is -5.62%.
As for `CCCC(NC(=O)c1occc1C)c1nnn[nH]1` (stereo unspecified), the cytotoxicity at 10 µM is -9.36%.
The figure for `Cc1cccc(CCC(=O)NCC2CCCN2c2cccnn2)c1` (stereo unspecified) is -3.96%.
With `COc1ccc(Nc2cc(C)nc(C)n2)cc1N1CCCC1=O`, the cytotoxicity at 10 µM is -2.19%.
`Cc1ccccc1CN1CCC2(COCc3cnc(N(C)C)nc32)C1` (stereo unspecified): the cytotoxicity at 10 µM is -8.22%.
With `CC(=O)NCC[C@H]1CC(C)(C)Oc2ccccc21` the figure was -0.363%; with `Cc1ccc(-c2cn3c(n2)CO[C@@H](CNCc2cccnc2)C3)cc1`, -105%; with `CC1CCN(CCNC(=O)c2ccn(-c3ccc(F)cc3)n2)CC1`, -15.6%.
Regarding `Cc1cnc(C(=O)N2CCC3(CCN3Cc3ccc(F)cc3)C2)cn1` (stereo unspecified), the cytotoxicity at 10 µM was -104%.
